Columns and labels:
Rattus norvegicus [1] = test: Evaluated for the effects on the gastric emptying rates of phenol red semisolid meal through the stomach in rats, at a dose of 2.0 mg/Kg administered perorally.; assay type: functional
How it was run: (§1)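 Mice or rats fasted 18 h. Compound suspended in 0.5% tragacanth given orally 60 min before a gavaged meal of 0.05% phenol red in 1.5% aqueous methylcellulose (0.2 mL/mouse, 1.5 mL/rat). Animals killed 15 min later; phenol red left in stomach measured (Scarpignato method). Emptying expressed as % enhancement over tragacanth-control mean; Duncan's multiple range test.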

[2] = tested on: dopamine D2 receptor (Canis familiaris); test: Evaluated for the dopamine D2 receptor antagonistic activity (antagonism of apomorphine-induced emesis in dogs) at a dose of 3.0 mg/kg administered perorally; conditions: Canis lupus familiaris
Mus musculus [3] = test: Evaluated for the effects on the gastric emptying rates of phenol red semisolid meal through the stomach in mouse, at a dose of 1 mg/kg administered perorally; assay type: functional; conditions: route oral; how it was run: as §1
Mus musculus [4] = test: Evaluated for the effects on the gastric emptying rates of phenol red semisolid meal through the stomach in mouse, at a dose of 2 mg/kg administered perorally; assay type: functional; conditions: route oral; how it was run: as §1
Mus musculus [5] = test: Evaluated for the effects on the gastric emptying rates of phenol red semisolid meal through the stomach in mouse, at a dose of 5 mg/kg administered perorally; assay type: functional; conditions: route oral; how it was run: as §1
Rattus norvegicus [6] = test: Evaluated for the effects on the gastric emptying rates of resin pellets solid meal through the stomach in rats, at a dose of 5.0 mg/kg administered perorally; assay type: functional; conditions: route oral
How it was run: (§2)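 Rats fasted 18 h. Compound suspended in 0.5% tragacanth given orally 30 min before 40 resin pellets (Amberlite IRA-93, 1-mm) are delivered into the stomach by tube. Animals killed 1 h later and pellets remaining in the stomach counted (Jacoby method). Result given as % enhancement over tragacanth-control mean; Duncan's multiple range test.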

Rattus norvegicus [7] = test: Evaluated for the effects on the gastric emptying rates of phenol red semisolid meal through the stomach in rats, at a dose of 5.0 mg/kg administered perorally; assay type: functional; conditions: route oral; how it was run: as §1
Rattus norvegicus [8] = test: Evaluated for the effects on the gastric emptying rates of resin pellets solid meal through the stomach in rats, at a dose of 10 mg/kg administered perorally; assay type: functional; conditions: route oral; how it was run: as §2
Rattus norvegicus [9] = test: Evaluated for the effects on the gastric emptying rates of phenol red semisolid meal through the stomach in rats, at a dose of 10.0 mg/kg administered perorally; assay type: functional; conditions: route oral; how it was run: as §1
Rattus norvegicus [10] = test: Evaluated for the effects on the gastric emptying rates of phenol red semisolid meal through the stomach in rats, at a dose of 2.0 mg/kg administered perorally; assay type: functional; conditions: route oral; how it was run: as §1
[11] = biological target: D(2) dopamine receptor (Canis lupus familiaris) (UniProt Q9GJU1); conditions: 3.0 mg/kg
D(2) dopamine receptor (Canis lupus familiaris), sequence (Q9GJU1 whole entry): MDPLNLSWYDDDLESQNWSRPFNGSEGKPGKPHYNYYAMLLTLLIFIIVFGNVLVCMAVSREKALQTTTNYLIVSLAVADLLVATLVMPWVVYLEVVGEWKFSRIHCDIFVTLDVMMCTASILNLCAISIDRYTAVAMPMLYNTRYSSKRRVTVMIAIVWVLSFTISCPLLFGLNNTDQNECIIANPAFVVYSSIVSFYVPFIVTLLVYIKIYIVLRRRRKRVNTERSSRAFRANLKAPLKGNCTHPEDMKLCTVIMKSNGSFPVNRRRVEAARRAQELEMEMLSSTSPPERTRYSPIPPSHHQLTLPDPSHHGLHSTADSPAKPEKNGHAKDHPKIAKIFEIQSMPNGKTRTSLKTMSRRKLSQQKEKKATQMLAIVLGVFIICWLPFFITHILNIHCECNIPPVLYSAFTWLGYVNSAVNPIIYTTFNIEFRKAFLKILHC

[12] = biological target: D(2) dopamine receptor (Canis lupus familiaris) (UniProt Q9GJU1); test: Evaluated for the dopamine D2 receptor antagonistic activity (antagonism of the apomorphine-induced emesis in dogs) at a dose of 3.0 mg/kg administered perorally (po).; assay type: functional, organism-based; parameters: dose 3 mg/kg
How it was run: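 Male beagle dogs (10-16 kg), groups of three to six, pretreated with test compound; 2 h later apomorphine hydrochloride 0.3 mg/kg s.c.; emetic episodes counted over 1 h. Modified Janssen method.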

Mus musculus [13] = test: Evaluated for the effects on the gastric emptying rates of phenol red semisolid meal through the stomach in mouse, at a dose of 0.5 mg/kg administered perorally; assay type: functional; conditions: route oral; how it was run: as §1
Mus musculus [14] = test: Evaluated for the effects on the gastric emptying rates of phenol red semisolid meal through the stomach in mouse, at a dose of 2 mg/kg administered perorally (po); (p<0.01); assay type: functional; how it was run: as §1
Rattus norvegicus [15] = test: Evaluated for the effects on the gastric emptying rates of resin pellets solid meal through the stomach in rats, at a dose of 2.0 mg/kg administered perorally; assay type: functional; conditions: route oral; how it was run: as §2
Rattus norvegicus [16] = test: Evaluated for the effects on the gastric emptying rates of phenol red semisolid meal through the stomach in rats, at a dose of 0.5 mg/kg administered perorally; assay type: functional; conditions: route oral; how it was run: as §1
Mus musculus [17] = test: Evaluated for the effects on the gastric emptying rates of phenol red semisolid meal through the stomach in mouse, at a dose of 1 mg/Kg administered perorally; assay type: functional; how it was run: as §1
Mus musculus [18] = test: Evaluated for the effects on the gastric emptying rates of phenol red semisolid meal through the stomach in mouse, at a dose of 2 mg/Kg administered perorally; assay type: functional; how it was run: as §1
Mus musculus [19] = test: Evaluated for the effects on the gastric emptying rates of phenol red semisolid meal through the stomach in mouse, at a dose of 5 mg/Kg administered perorally; assay type: functional; how it was run: as §1
Mus musculus [20] = test: Evaluated for the effects on the gastric emptying rates of phenol red semisolid meal through the stomach in mouse, at a dose of 0.5 mg/Kg administered perorally; assay type: functional; how it was run: as §1
Rattus norvegicus [21] = test: Evaluated for the effects on the gastric emptying rates of resin pellets solid meal through the stomach in rats, at a dose of 5.0 mg/Kg administered perorally; assay type: functional; how it was run: as §2
Rattus norvegicus [22] = test: Evaluated for the effects on the gastric emptying rates of phenol red semisolid meal through the stomach in rats, at a dose of 5.0 mg/Kg administered perorally; assay type: functional; how it was run: as §1
Rattus norvegicus [23] = test: Evaluated for the effects on the gastric emptying rates of resin pellets solid meal through the stomach in rats, at a dose of 10 mg/Kg administered perorally; assay type: functional; how it was run: as §2
Rattus norvegicus [24] = test: Evaluated for the effects on the gastric emptying rates of resin pellets solid meal through the stomach in rats, at a dose of 2.0 mg/Kg administered perorally; assay type: functional; how it was run: as §2
Rattus norvegicus [25] = test: Evaluated for the effects on the gastric emptying rates of phenol red semisolid meal through the stomach in rats, at a dose of 0.5 mg/Kg administered perorally; assay type: functional; how it was run: as §1
Rattus norvegicus [26] = test: Evaluated for the effects on the gastric emptying rates of phenol red semisolid meal through the stomach in rats, at a dose of 10.0 mg/Kg administered perorally; assay type: functional; how it was run: as §1

## COc1cc(C(=O)NCC2CN(Cc3ccccc3)CCO2)cc(OC)c1OC.O=C(O)C(=O)O (stereo not drawn)
Rattus norvegicus [1]
  GE: 11%

## CCN(CC)c1cc(OC)c(C(=O)NCC2CN(Cc3ccccc3)CCO2)cc1Cl.O=C(O)C(=O)O (stereo not drawn)
Rattus norvegicus [1]
  GE: 21%

## COc1cc(NC(C)=O)ccc1C(=O)NCC1CN(Cc2ccccc2)CCO1.O (stereo not drawn)
Rattus norvegicus [1]
  GE: 24%

## O=C(NCC1CN(Cc2ccccc2)CCO1)c1c(F)c(F)c(F)c(F)c1F.O=C(O)C(=O)O (stereo not drawn)
Rattus norvegicus [1]
  GE: 9%

## COc1cc(N)c(Cl)cc1C(=O)NCC1CN(Cc2ccccc2)CCO1 (stereo not drawn) [listing 1 of 2 here]
[2]
  inhibition: 4%

## CCOc1cc(N(C)C)c(Cl)cc1C(=O)NCC1CN(Cc2ccccc2)CCO1.O=C(O)C(=O)O (stereo not drawn)
Rattus norvegicus [1]
  GE: 51%

## CCN(CC)CCNC(=O)c1cc(Cl)c(N)cc1OC [METOCLOPRAMIDE]
Mus musculus [3]
  GE: -10%
Mus musculus [4]
  GE: 20%
Mus musculus [5]
  GE: 28%
Rattus norvegicus [6]
  GE: 23%
Rattus norvegicus [7]
  GE: 26%
Rattus norvegicus [8]
  GE: 43%
Rattus norvegicus [9]
  GE: 31%
Rattus norvegicus [10]
  GE: 21%
[11]
  inhibition: 100%

## COc1cc(Cl)c(N)cc1C(=O)NCC1CN(Cc2ccccc2)CCO1 (stereo not drawn)
Rattus norvegicus [1]
  GE: 10%

## COc1cc(N)c([N+](=O)[O-])cc1C(=O)NCC1CN(Cc2ccccc2)CCO1.O (stereo not drawn)
Rattus norvegicus [1]
  GE: 14%

## COc1cc(Cl)ccc1C(=O)NCC1CN(Cc2ccccc2)CCO1.Cl (stereo not drawn)
Rattus norvegicus [1]
  GE: 23%

## COc1ccccc1C(=O)NCC1CN(Cc2ccccc2)CCO1.O=C(O)/C=C/C(=O)O (stereo not drawn)
Rattus norvegicus [1]
  GE: 17%

## CCOc1cc(N)c(Cl)cc1C(=O)NCC1CN(Cc2ccccc2)CCO1.O (stereo not drawn)
[12]
  inhibition: 5%
Mus musculus [13]
  GE: 35%
Mus musculus [3]
  GE: 23%
Mus musculus [14]
  GE: 52%
Mus musculus [5]
  GE: 38%
Rattus norvegicus [15]
  GE: 58%
Rattus norvegicus [6]
  GE: 76%
Rattus norvegicus [7]
  GE: 56%
Rattus norvegicus [16]
  GE: 34%
Rattus norvegicus [9]
  GE: 49%
Rattus norvegicus [10]
  GE: 54%

## COc1cc(N(C)C)c(Cl)cc1C(=O)NCC1CN(Cc2ccccc2)CCO1.O=C(O)/C=C/C(=O)O (stereo not drawn)
[12]
  inhibition: 0%
Mus musculus [13]
  GE: 7%
Mus musculus [3]
  GE: 33%
Mus musculus [4]
  GE: 43%
Mus musculus [5]
  GE: 43%
Rattus norvegicus [15]
  GE: 15%
Rattus norvegicus [6]
  GE: 5%
Rattus norvegicus [7]
  GE: 47%
Rattus norvegicus [16]
  GE: 27%
Rattus norvegicus [9]
  GE: 49%
Rattus norvegicus [10]
  GE: 52%

## COc1cc(N)ccc1C(=O)NCC1CN(Cc2ccccc2)CCO1 (stereo not drawn)
Rattus norvegicus [1]
  GE: 11%

## CCOc1cc(N)c(Cl)cc1C(=O)NCCCC1CN(Cc2ccccc2)CCO1 (stereo not drawn)
Rattus norvegicus [1]
  GE: 18%

## COc1cc(N)c(Cl)cc1C(=O)NCC1CN(Cc2ccccc2)CCO1 (stereo not drawn) [listing 2 of 2 here]
Mus musculus [17]
  GE: 49%
Mus musculus [18]
  GE: 46%
Mus musculus [19]
  GE: 68%
Mus musculus [20]
  GE: 50%
Rattus norvegicus [21]
  GE: 70%
Rattus norvegicus [22]
  GE: 35%
Rattus norvegicus [23]
  GE: 78%
Rattus norvegicus [24]
  GE: 49%
Rattus norvegicus [25]
  GE: 18%
Rattus norvegicus [26]
  GE: 52%
Rattus norvegicus [1]
  GE: 26%

## COc1ccc(S(N)(=O)=O)cc1C(=O)NCC1CN(Cc2ccccc2)CCO1 (stereo not drawn)
Rattus norvegicus [1]
  GE: 24%

## COc1cc(N)c(Cl)cc1C(=O)OCC1CN(Cc2ccccc2)CCO1 (stereo not drawn)
Rattus norvegicus [1]
  GE: 17%

## COc1cc(N)c(Cl)cc1C(=O)NCC1CN(Cc2ccccc2)CCO1.Cl (stereo not drawn)
Rattus norvegicus [1]
  GE: 39%

## CCOc1cc(N)c(Cl)cc1C(=O)NCCC1CN(Cc2ccccc2)CCO1 (stereo not drawn)
Rattus norvegicus [1]
  GE: 45%

## COc1cc(N)c(Cl)cc1C(=O)NC1CCN(CCCOc2ccc(F)cc2)CC1OC (stereo not drawn) [CISAPRIDE]
Mus musculus [13]
  GE: 24%
Mus musculus [3]
  GE: 29%
Mus musculus [4]
  GE: 36%
Mus musculus [5]
  GE: 38%
Rattus norvegicus [7]
  GE: 50%
Rattus norvegicus [16]
  GE: 14%
Rattus norvegicus [9]
  GE: 43%
Rattus norvegicus [10]
  GE: 47%

## O=C(NCC1CN(Cc2ccccc2)CCO1)c1cccc2c1OCO2.O=C(O)/C=C/C(=O)O (stereo not drawn)
Rattus norvegicus [1]
  GE: 30%

## Nc1ccc(C(=O)NCC2CN(Cc3ccccc3)CCO2)cc1Cl.O=C(O)C(=O)O (stereo not drawn)
Rattus norvegicus [1]
  GE: 30%

## CNc1cc(OC)c(C(=O)NCC2CN(Cc3ccccc3)CCO2)cc1Cl.O=C(O)/C=C/C(=O)O (stereo not drawn)
Rattus norvegicus [1]
  GE: 14%

## COc1ccc(Cl)cc1C(=O)NCC1CN(Cc2ccccc2)CCO1.Cl (stereo not drawn)
Rattus norvegicus [1]
  GE: 19%

## Nc1cc(O)c(C(=O)NCC2CN(Cc3ccccc3)CCO2)cc1Cl.O (stereo not drawn)
Rattus norvegicus [1]
  GE: 36%

## CN(C)c1cc(O)c(C(=O)NCC2CN(Cc3ccccc3)CCO2)cc1Cl.O=C(O)C(=O)O (stereo not drawn)
Rattus norvegicus [1]
  GE: 27%

## COc1c(Cl)cc(Cl)c(OC)c1C(=O)NCC1CN(Cc2ccccc2)CCO1 (stereo not drawn)
Rattus norvegicus [1]
  GE: 4%

## COc1cc(N)c(Cl)cc1C(=O)NCCC1CN(Cc2ccccc2)CCO1.O=C(O)/C=C/C(=O)O (stereo not drawn)
Rattus norvegicus [1]
  GE: 35%

## O=C(NCC1CN(Cc2ccccc2)CCO1)c1ccc2c(c1)OCO2.O=C(O)/C=C/C(=O)O (stereo not drawn)
Rattus norvegicus [1]
  GE: 34%

## COc1cc(N)c(Cl)cc1C(=O)NCCCC1CN(Cc2ccccc2)CCO1.O=C(O)C(=O)O (stereo not drawn)
Rattus norvegicus [1]
  GE: 23%

## CC(=O)Nc1cc(O)c(C(=O)NCC2CN(Cc3ccccc3)CCO2)cc1Cl (stereo not drawn)
Rattus norvegicus [1]
  GE: 11%

## CCSc1ccc(S(N)(=O)=O)cc1C(=O)NCC1CN(Cc2ccccc2)CCO1 (stereo not drawn)
Rattus norvegicus [1]
  GE: 27%

## NS(=O)(=O)c1ccc(Cl)c(C(=O)NCC2CN(Cc3ccccc3)CCO2)c1 (stereo not drawn)
Rattus norvegicus [1]
  GE: 18%

## CN(C)c1c(Cl)cc(C(=O)NCC2CN(Cc3ccccc3)CCO2)c(O)c1Cl.O=C(O)C(=O)O (stereo not drawn)
Rattus norvegicus [1]
  GE: 14%

## CCOc1ccc(S(N)(=O)=O)cc1C(=O)NCC1CN(Cc2ccccc2)CCO1 (stereo not drawn)
Rattus norvegicus [1]
  GE: 19%

## COc1cc(N)c(Br)cc1C(=O)NCC1CN(Cc2ccccc2)CCO1 (stereo not drawn)
Rattus norvegicus [1]
  GE: 10%

## COc1cc(N)c(Cl)cc1C(=O)N(C)CC1CN(Cc2ccccc2)CCO1.O=C(O)/C=C/C(=O)O (stereo not drawn)
Rattus norvegicus [1]
  GE: 15%
